Laboratory results taken from ChEMBL document CHEMBL3853307, “Anti-inflammatory Effect of Methyl Gallate on Experimental Arthritis: Inhibition of Neutrophil Recruitment, Production of Inflammatory Mediators, and Activation of Macrophages” (J Nat Prod, 2016).
Activity calls are given as the source filed them. No cut-off for these calls is given here.

Key:
[1] = system: Mus musculus; assay: Antiinflammatory activity in C57BL/6 mouse assessed as inhibition of zymosan-induced knee joint edema formation at 10 mg/kg, ip administered 1 hr prior to zymosan challenge measured at 6 hrs relative to control; assay type: functional; details: C57BL/6, Knee joint
How it was run: (§1)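 Male C57BL/6 mice, fasted overnight, dosed orally (vehicle saline/water, 200 μL) or i.p. 1 h before zymosan (500 μg in 25 μL saline, i.a., left knee). Knee swelling measured as change in transverse diameter from basal by digital caliper (mm). Synovial washes (PBS/EDTA) counted on a particle counter; differentials from May-Grünwald-Giemsa cytospins, cells ×10^5/cavity. Sampled at 6 and/or 24 h; seven mice/group.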

[2] = system: Mus musculus; assay: Antiinflammatory activity in C57BL/6 mouse assessed as inhibition of zymosan-induced knee joint edema formation at 10 mg/kg, ip administered 1 hr prior to zymosan challenge measured at 24 hrs relative to control; assay type: functional; details: C57BL/6, Knee joint; how it was run: as §1
[3] = system: Mus musculus; assay: Antiinflammatory activity in C57BL/6 mouse assessed as inhibition of zymosan-induced total leukocyte accumulation in articular cavity at 10 mg/kg, ip administered 1 hr prior to zymosan challenge measured at 6 to 24 hrs; assay type: functional, organism-based; how it was run: as §1
[4] = system: Mus musculus; assay: Antiinflammatory activity in C57BL/6 mouse assessed as inhibition of zymosan-induced neutrophil migration in articular cavity at 10 mg/kg, ip administered 1 hr prior to zymosan challenge measured at 6 to 24 hrs; assay type: functional, organism-based; how it was run: as §1
[5] = system: Mus musculus; assay: Antiinflammatory activity in C57BL/6 mouse assessed as inhibition of zymosan-induced mononuclear cells migration in articular cavity at 10 mg/kg, ip administered 1 hr prior to zymosan challenge measured at 6 to 24 hrs; assay type: functional, organism-based; how it was run: as §1
[6] = system: Mus musculus; assay: Antiinflammatory activity in C57BL/6 mouse assessed as inhibition of zymosan-induced synovial hyperplasia at 10 mg/kg, ip administered 1 hr prior to zymosan challenge measured at 6 to 24 hrs by hematoxylin and eosin staining-based optical microscopy; assay type: functional, organism-based
How it was run: (§2)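 Mice dosed orally or i.p. 1 h before i.a. zymosan (500 μg/cavity) or saline. Whole knees taken at 6 and 24 h from six mice, fixed in 10% formalin 48 h, decalcified in 10% EDTA/PBS 1−2 weeks, paraffin-embedded. 5 μm sections H&E-stained and examined by light microscopy. Parameter scores summed into an arthritis index; means ± SEM, two experiments.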

[7] = system: Mus musculus; assay: Antiinflammatory activity in C57BL/6 mouse assessed as inhibition of zymosan-induced infiltration of inflammatory cells into synovial tissue at 10 mg/kg, ip administered 1 hr prior to zymosan challenge measured at 6 to 24 hrs by hematoxylin and eosin staining-based optical microscopy; assay type: functional, organism-based; how it was run: as §2
[8] = system: Mus musculus; assay: Antiinflammatory activity in C57BL/6 mouse assessed as inhibition of zymosan-induced bleeding in synovial tissue at 10 mg/kg, ip administered 1 hr prior to zymosan challenge measured at 6 to 24 hrs by hematoxylin and eosin staining-based optical microscopy; assay type: functional, organism-based; how it was run: as §2
[9] = system: Mus musculus; assay: Antiinflammatory activity in C57BL/6 mouse assessed as inhibition of zymosan-induced arthritis score at 10 mg/kg, ip administered 1 hr prior to zymosan challenge measured at 6 to 24 hrs by hematoxylin and eosin staining-based optical microscopy; assay type: functional, organism-based; how it was run: as §2
[10] = system: Mus musculus; assay: Antiinflammatory activity in C57BL/6 mouse assessed as inhibition of zymosan-induced IL6 production in cell-free supernatant of knee joint synovial washes at 10 mg/kg, ip administered 1 hr prior to zymosan challenge measured at 6 to 24 hrs by sandwich ELISA method; assay type: functional, organism-based
How it was run: (§3)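 Male C57BL/6 mice (18−22 g), fasted overnight, dosed orally (in filtered water, 200 μL) or i.p. 1 h before i.a. zymosan (500 μg in 25 μL saline) into left knee; contralateral knee got vehicle. Synovial cavity washed twice with 150 μL PBS/10 mM EDTA at 6 and 24 h; washes spun 400g 10 min, 4 °C. Cytokines measured by sandwich ELISA, LTB4/PGE2 by EIA (pg/mL); six mice/group, two experiments.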

[11] = system: Mus musculus; assay: Antiinflammatory activity in C57BL/6 mouse assessed as inhibition of zymosan-induced TNFalpha production in cell-free supernatant of knee joint synovial washes at 10 mg/kg, ip administered 1 hr prior to zymosan challenge measured at 6 to 24 hrs by sandwich ELISA method; assay type: functional, organism-based; how it was run: as §3
[12] = system: Mus musculus; assay: Antiinflammatory activity in C57BL/6 mouse assessed as inhibition of zymosan-induced IL-1beta production in cell-free supernatant of knee joint synovial washes at 10 mg/kg, ip administered 1 hr prior to zymosan challenge measured at 6 to 24 hrs by sandwich ELISA method; assay type: functional, organism-based; how it was run: as §3
[13] = system: Mus musculus; assay: Antiinflammatory activity in C57BL/6 mouse assessed as inhibition of zymosan-induced CXCL1/KC production in cell-free supernatant of knee joint synovial washes at 10 mg/kg, ip administered 1 hr prior to zymosan challenge measured at 6 to 24 hrs by sandwich ELISA method; assay type: functional, organism-based; how it was run: as §3
[14] = system: Mus musculus; assay: Antiinflammatory activity in C57BL/6 mouse assessed as inhibition of zymosan-induced PGE2 production in cell-free supernatant of knee joint synovial washes at 10 mg/kg, ip administered 1 hr prior to zymosan challenge measured at 6 to 24 hrs by immunosorbent assay; assay type: functional, organism-based; how it was run: as §3
[15] = system: Mus musculus; assay: Antiinflammatory activity in C57BL/6 mouse assessed as inhibition of zymosan-induced LTB4 production in cell-free supernatant of knee joint synovial washes at 10 mg/kg, ip administered 1 hr prior to zymosan challenge measured at 6 to 24 hrs by immunosorbent assay; assay type: functional, organism-based; how it was run: as §3
[16] = system: Neutrophil; assay: Antiinflammatory activity in C57BL/6 mouse neutrophils assessed as inhibition of CXCL1/KC-induced neutrophil chemotaxis at 50 nM preincubated for 1 hr followed by CXCL1/KC-induction measured after 1 hr by Wright-Giemsa staining-based light microscopic method; assay type: functional, cell-based
How it was run: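 Bone marrow neutrophils from C57BL/6 femurs, purified on a 65%/72% Percoll gradient (~85−90% purity). 10^5 cells preincubated 1 h with compound or medium, then placed in a 48-well Boyden chamber over CXCL-1/KC (250 nM) across a 5 μm polycarbonate filter, 60 min at 37 °C, 5% CO2. Filter Wright-Giemsa stained; migrated cells counted in 15 fields; quadruplicate wells.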

[17] = system: J774.A1; assay: Antiinflammatory activity in mouse J774A.1 cells assessed as inhibition of zymosan and IFNgamma-induced IL6 production in cell-free supernatant at 1 uM preincubated for 1 hr followed by zymosan and IFNgamma addition measured after 24 hrs by sandwich ELISA; assay type: functional, cell-based
How it was run: (§4)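 J774A.1 macrophages (1 × 10^5/well, RPMI/10% FBS) adhered 24 h, preincubated 1 h with compound (0.1−10 μM) or dexamethasone (1 μM), then stimulated with zymosan (10 μg per 10^5 cells) and/or IFN-γ (25 U/mL) for 24 h. Supernatant IL-6 by sandwich ELISA; nitrite by Griess reaction at 540 nm. Quadruplicate wells, two experiments.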

[18] = system: J774.A1; assay: Antiinflammatory activity in mouse J774A.1 cells assessed as inhibition of zymosan and IFNgamma-induced COX2 expression at 1 uM preincubated for 1 hr followed by zymosan and IFNgamma addition measured after 24 hrs by Western blot analysis; assay type: functional, cell-based
How it was run: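 J774A.1 cells in six-well plates pretreated 1 h (0.1−10 μM) before zymosan (10 μg per 10^5 cells) and/or IFN-γ (25 U/mL) for 24 h. Lysates (Tris/NaCl/MgCl2/0.5% NP40 with protease inhibitors); 30 μg protein run on 7.5% SDS-PAGE, transferred to PVDF, probed for COX-2, iNOS and α-tubulin.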

[19] = system: J774.A1; assay: Antiinflammatory activity in mouse J774A.1 cells assessed as inhibition of zymosan and IFNgamma-induced nitric oxide production at 1 uM preincubated for 1 hr followed by zymosan and IFNgamma addition measured after 24 hrs by colorimetric Griess test; assay type: functional, cell-based; how it was run: as §4

`C[C@@H]1C[C@H]2[C@@H]3CCC4=CC(=O)C=C[C@]4(C)[C@@]3(F)[C@@H](O)C[C@]2(C)[C@@]1(O)C(=O)CO` [DEXAMETHASONE] was tested, and the inhibition in vivo at 10 mg/kg [1] was 42%, the inhibition in vivo at 10 mg/kg [2] was 48% and the inhibition [3] was “Active”. The inhibition [4] was “Active”, the inhibition [5] was “Active” and the inhibition [6] was “Active”. The inhibition [7] was “Active”, the inhibition [8] was “Active” and the inhibition [9] was “Active”. For the same compound, the inhibition [10] was “Active”, the inhibition [11] was “Active” and the inhibition [12] was “Active”. The inhibition [13] was “Active”, the inhibition [14] was “Active” and the inhibition [15] was “Active”. The inhibition [16] was “Active”, the inhibition [17] was “Active” and the inhibition [18] was “Active”. The inhibition [19] was “Active”.
